Source: ChEMBL document CHEMBL3785069, “Tumour-specific cytotoxicity and structure-activity relationships of novel 1-[3-(2-methoxyethylthio)propionyl]-3,5-bis(benzylidene)-4-piperidones” (Bioorg Med Chem, 2016)
Activity calls are given as the source filed them. The calls are words filed in the database; no cut-off is given here.

Columns and labels:
[1] = system: HSC-2; experiment: Induction of apoptosis in human HSC2 cells assessed as PARP1 cleavage after 24 hrs by SDS-PAGE method; type: functional, cell-based
How it was run: (§1)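 HSC-2 cells grown in 6-well plates for 24 h, then exposed to 0.1, 0.2, 0.3 and 0.4 µM for 24 h. Cells scraped into lysis buffer and run on 8% SDS-PAGE, then transferred to PVDF. Cleaved PARP (Asp214) detected with a human-specific antibody on X-ray film.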

[2] = Cytotoxicity against human Molt4/C8 cells after 72 hrs by MTT assay; type: functional, cell-based; conditions: MOLT-4, 72 h
How it was run: (§2)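 Leukemic cells exposed to a concentration series of each compound in RPMI 1640 medium at 37 °C, 72 h for Molt4/C8 and CEM, 48 h for L1210.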

[3] = system: CCRF-CEM; experiment: Cytotoxicity against human CEM cells after 72 hrs by MTT assay; type: functional, cell-based; how it was run: as §2
[4] = system: L1210; experiment: Cytotoxicity against mouse L1210 cells after 48 hrs by MTT assay; type: functional, cell-based; conditions: L1210, 48 h; how it was run: as §2
[5] = Cytotoxicity against human HSC2 cells after 48 hrs by MTT assay; type: functional; conditions: HSC-2, 48 h
How it was run: (§3)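 Oral carcinoma (HSC-2, HSC-3, HSC-4) and nonmalignant HGF and HPLF cells incubated with graded compound concentrations at 37 °C for 48 h in DMEM plus 10% heat-inactivated FBS. Viability read by MTT. CC50 from duplicate runs, differing by under 10% at each concentration.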

[6] = Cytotoxicity against human HSC3 cells after 48 hrs by MTT assay; type: functional; conditions: HSC-3, 48 h; how it was run: as §3
[7] = Cytotoxicity against human HSC4 cells after 48 hrs by MTT assay; type: functional; conditions: HSC-4, 48 h; how it was run: as §3
[8] = Cytotoxicity against human HGF cells after 48 hrs by MTT assay; type: cell-based; how it was run: as §3
[9] = Cytotoxicity against human HPLF cells after 48 hrs by MTT assay; type: cell-based; how it was run: as §3
[10] = system: HSC-2; experiment: Potency index, ratio of CC50 for mephalan to CC50 for test compound against human HSC2 cells; type: functional
[11] = system: HSC-3; experiment: Potency index, ratio of CC50 for mephalan to CC50 for test compound against human HSC3 cells; type: functional
[12] = system: HSC-4; experiment: Potency index, ratio of CC50 for mephalan to CC50 for test compound against human HSC4 cells; type: functional
[13] = system: HSC-2; experiment: Induction of apoptosis in human HSC2 cells assessed as cell death after 24 hrs by Annexin-V-FITC/PI-based flow cytometric analysis; type: functional
How it was run: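 HSC-2 cells treated in RPMI for 24 h at 37 °C at 0.5, 1.0 and 2.0 µM. Early and late apoptotic fractions measured by flow cytometry after Annexin-V-FITC/propidium iodide staining.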

[14] = system: HSC-2; experiment: Selectivity index, ratio of average CC50 for human HGF and HPLF cells to CC50 for human HSC2 cells; conditions: pooled result: one value given for 2 cell lines, strains, targets or settings
[15] = system: HSC-3; experiment: Selectivity index, ratio of average CC50 for human HGF and HPLF cells to CC50 for human HSC3 cells; conditions: pooled result: one value given for 2 cell lines, strains, targets or settings
[16] = system: HSC-4; experiment: Selectivity index, ratio of average CC50 for human HGF and HPLF cells to CC50 for human HSC4 cells; conditions: pooled result: one value given for 2 cell lines, strains, targets or settings
[17] = system: HSC-2; experiment: Induction of apoptosis in human HSC2 cells assessed as PARP1 cleavage at 0.4 uM after 24 hrs by SDS-PAGE method; type: functional, cell-based; how it was run: as §1

Compound | Activity [1] | IC50 [2] [nM] | IC50 [3] [nM] | IC50 [4] [nM] | CC50 [5] [nM] | CC50 [6] [nM] | CC50 [7] [nM] | CC50 at 48 h [8] [nM] | CC50 at 48 h [9] [nM] | Ratio [10] | Ratio [11] | Ratio [12] | Activity [13] | Selectivity Index [14] | Selectivity Index [15] | Selectivity Index [16] | Activity [17]
COCCSCCC(=O)N1C/C(=C\c2ccc([N+](=O)[O-])cc2)C(=O)/C(=C/c2ccc([N+](=O)[O-])cc2)C1 | Dose-dependent effect | 1370 | 1290 | 2130 | 400 | 390 | 300 | 3520 | 2590 | 35 | 35 | 35 | Dose-dependent effect | 7.65 | 7.85 | 10.2 | –
COCC[S+](C)CCC(=O)N1C/C(=C\c2ccccc2)C(=O)/C(=C/c2ccccc2)C1.F[B-](F)(F)F (configuration not stated) | – | 1340 | 1400 | 3450 | 1560 | 1430 | 1360 | 10100 | 6250 | – | – | – | – | 5.24 | 5.72 | 6.02 | –
COCCOCCC(=O)N1C/C(=C\c2ccccc2)C(=O)/C(=C/c2ccccc2)C1 | – | 1840 | 1760 | 6240 | 1010 | 1320 | 1220 | 9240 | 8840 | – | – | – | – | 8.95 | 6.85 | 7.41 | –
COCCS(=O)(=O)CCC(=O)N1C/C(=C\c2ccc(F)cc2)C(=O)/C(=C/c2ccc(F)cc2)C1 | – | 1120 | 610 | 2450 | – | – | – | – | – | – | – | – | – | – | – | – | –
COCCSCCC(=O)N1C/C(=C\c2ccc(OC)cc2)C(=O)/C(=C/c2ccc(OC)cc2)C1 | – | 7080 | 6310 | 13200 | 1970 | 2270 | 1630 | 17200 | 15500 | – | – | – | – | 8.33 | 7.23 | 10.1 | –
COCCSCCC(=O)N1C/C(=C\c2ccc(C)cc2)C(=O)/C(=C/c2ccc(C)cc2)C1 | – | 2660 | 1950 | 4900 | 1450 | 1700 | 1200 | 10300 | 9170 | – | – | – | – | 6.72 | 5.73 | 8.12 | –
COCCSCCC(=O)N1C/C(=C\c2ccc(Cl)cc2)C(=O)/C(=C/c2ccc(Cl)cc2)C1 | – | 1730 | 1240 | 3440 | 1090 | 1030 | 810 | 5240 | 5970 | – | – | – | – | 5.15 | 5.45 | 6.93 | –
COCCSCCC(=O)N1C/C(=C\c2ccccc2)C(=O)/C(=C/c2ccccc2)C1 | – | 1340 | 1230 | 3000 | 1300 | 1470 | 1220 | 9670 | 7580 | – | – | – | – | 6.64 | 5.87 | 7.07 | –
COCCS(=O)(=O)CCC(=O)N1C/C(=C\c2ccccc2)C(=O)/C(=C/c2ccccc2)C1 | – | 1660 | 1140 | 2670 | 1460 | 1190 | 1300 | 9590 | 8430 | – | – | – | – | 6.17 | 7.57 | 6.93 | –
COCC[S+]([O-])CCC(=O)N1C/C(=C\c2ccc(F)cc2)C(=O)/C(=C/c2ccc(F)cc2)C1 (configuration not stated) | – | 1280 | 830 | 3330 | 690 | 1010 | 700 | 4830 | 4210 | – | – | – | – | 6.55 | 4.48 | 6.46 | –
N[C@@H](Cc1ccc(N(CCCl)CCCl)cc1)C(=O)O [MELPHALAN] | – | 3480 | 1740 | 5940 | 16700 | 9900 | 11100 | 78000 | 77100 | – | – | – | – | 4.65 | 7.84 | 6.99 | –
COCC[S+]([O-])CCC(=O)N1C/C(=C\c2ccccc2)C(=O)/C(=C/c2ccccc2)C1 (configuration not stated) | – | 1620 | 1290 | 4910 | 580 | 2100 | 1020 | 9090 | 9100 | – | – | – | – | 15.7 | 4.33 | 8.92 | –
COCCSCCC(=O)N1C/C(=C\c2ccc(OC)c(OC)c2)C(=O)/C(=C/c2ccc(OC)c(OC)c2)C1 | – | 1810 | 1840 | 1570 | 400 | 1220 | 860 | 9830 | 8070 | – | – | – | – | 22.4 | 7.34 | 10.4 | Active
COCCSCCC(=O)N1C/C(=C\c2ccc(F)cc2)C(=O)/C(=C/c2ccc(F)cc2)C1 | – | 1720 | 1600 | 5850 | 760 | 1190 | 560 | 5270 | 4990 | – | – | – | – | 6.75 | 4.31 | 9.16 | –
